# Measured values as given in ChEMBL document CHEMBL4715770, “Inhibition of Low Molecular Weight Protein Tyrosine Phosphatase by an Induced-Fit Mechanism” (J Med Chem, 2016).
# pIC50, pKi: −log10 of the molar value.
# Key:
# [1] = target: T1, Low molecular weight phosphotyrosine protein phosphatase (Homo sapiens, UniProt P24666); test: Inhibition of His-tagged LMW-PTP isoform A (unknown origin) expressed in Escherichia coli BL21 cells using para-nitrophenyl phosphate as substrate incubated for 5 to 10 mins by microplate reader based spectrophotometric analysis
# T1 sequence (P24666 whole entry): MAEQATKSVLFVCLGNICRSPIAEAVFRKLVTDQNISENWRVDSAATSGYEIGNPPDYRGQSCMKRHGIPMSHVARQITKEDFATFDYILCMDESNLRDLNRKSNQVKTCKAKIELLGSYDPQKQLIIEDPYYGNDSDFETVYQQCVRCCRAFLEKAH
# [2] = target: T1, Low molecular weight phosphotyrosine protein phosphatase; test: Competitive inhibition of His-tagged LMW-PTP isoform A (unknown origin) expressed in Escherichia coli BL21 cells using para-nitrophenyl phosphate as substrate by Lineweaver-Burk plot analysis
# How it was run: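 Recombinant enzyme Ni-NTA purified (Tris pH 7.8, 500 mM NaCl, 250 mM imidazole elution), then Sephadex G75. pNPP hydrolysis in 50 mM 3,3-dimethylglutarate, pH 7.0, 25 °C. Enzyme added last to mixes of varied pNPP and inhibitor concentrations, 5-10 min, NaOH quench. p-nitrophenol read at 405 nm (ε 18,000 M-1cm-1), no-enzyme blank subtracted. Ki fitted by enzyme-kinetics regression.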
# [3] = target: T2, Tyrosine-protein phosphatase non-receptor type 1 (Homo sapiens, UniProt P18031); test: Inhibition of His-tagged PTP1B (unknown origin) expressed in Escherichia coli BL21 cells using para-nitrophenyl phosphate as substrate incubated for 5 to 10 mins by microplate reader based spectrophotometric analysis
# T2 sequence (P18031 whole entry): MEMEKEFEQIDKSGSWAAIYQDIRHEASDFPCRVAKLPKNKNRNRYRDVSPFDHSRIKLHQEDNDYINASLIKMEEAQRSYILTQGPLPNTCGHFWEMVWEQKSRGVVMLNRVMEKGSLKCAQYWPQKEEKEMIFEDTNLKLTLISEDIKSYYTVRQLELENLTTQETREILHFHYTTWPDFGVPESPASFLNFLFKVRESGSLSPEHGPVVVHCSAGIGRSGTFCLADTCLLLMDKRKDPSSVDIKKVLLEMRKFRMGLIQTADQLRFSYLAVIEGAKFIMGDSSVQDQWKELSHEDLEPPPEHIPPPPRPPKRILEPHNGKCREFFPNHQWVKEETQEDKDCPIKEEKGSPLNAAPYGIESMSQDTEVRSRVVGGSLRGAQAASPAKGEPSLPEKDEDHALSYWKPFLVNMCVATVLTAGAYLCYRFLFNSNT
# [4] = target: Low molecular weight phosphotyrosine protein phosphatase (Homo sapiens) (UniProt P24666); test: Inhibition of LMW-PTP isoform A in human HepG2 cells assessed as increase in insulin-induced Akt phosphorylation pretreated for 2 hrs followed by insulin stimulation and measured after 30 mins by Western blot analysis; assay type: cell-based; conditions: dose 2-16 µM
# How it was run: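 HepG2 cells in DMEM with 10% FBS at 37 °C and 5% CO2 were grown to 60-80% confluence and serum-starved overnight. They were given vehicle or compound for 2 h, then 50 nM insulin for 30 min. Lysates were run on 10% SDS-PAGE and immunoblotted for phospho-AKT and total AKT with ECL detection. Densitometric pAKT/AKT ratios were normalized to vehicle.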
Structure (SMILES),pIC50 [1],pKi [2],pIC50 [3],inhibition [4]
O=C(Nc1nc2ccc([N+](=O)[O-])cc2s1)C(c1ccccc1)S(=O)(=O)O (stereo not drawn),5.68,6.00,< 4.00,Dose-dependent effect
Cc1c(Br)cc(NC(=O)C(c2ccccc2)S(=O)(=O)O)cc1Br (stereo not drawn),–,–,< 3.70,–
O=C(Nc1ccc(-n2ccnc2)cc1)C(c1ccccc1)S(=O)(=O)O (stereo not drawn),–,–,< 4.00,–
O=C(Nc1cc(C(F)(F)F)cc(C(F)(F)F)c1)C(c1ccccc1)S(=O)(=O)O (stereo not drawn),5.19,–,< 3.70,–
